In ChEMBL document CHEMBL1143394, “Benzopyridooxathiazepine derivatives as novel potent antimitotic agents” (Bioorg Med Chem, 2009):

Tests used:
L1210 [1] = experiment: Cytotoxicity against mouse L1210 cells after 48 hrs by MTT assay; format: functional, cell-based; details: L1210, 48 h
Outline: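 Murine L1210 cells in RPMI 1640 with 10% FCS, glutamine, antibiotics and HEPES pH 7.4, exposed 48 h to graded concentrations. MTT added for 4 h at 37 °C, formazan dissolved in DMSO, OD 540 nm. IC50 (50% OD reduction vs untreated controls) by linear regression on linear zone of dose–response; triplicate.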

L1210 [2] = experiment: Cell cycle arrest in mouse L1210 cells assessed as accumulation at G2/M phase at 25 nM after 21 hrs by flow cytometry using propidium iodide staining; format: functional
Outline: (§1)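 L1210 cells exposed to compound for 21 h (two doubling times), fixed in 70% ethanol, washed, stained 30 min at 20 °C in D-PBS with RNAse and propidium iodide; 10⁴ cells per sample analysed by flow cytometry for G1, S, G2+M and 8N (tetraploid) fractions.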

HT-29 = experiment: Cytotoxicity against human HT29 cells after 96 hrs by MTA assay; format: functional
Outline: (§2)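 Adherent DU145, HT29, A549, KB 3-1 and KB-A1 cells grown in RPMI 1640 with 10% FCS, 2 mM glutamine, antibiotics and HEPES pH 7.4. Seeded, grown 2 days, then exposed to compound 96 h (about 4 doubling times). MTT added for 4 h at 37 °C, formazan dissolved in DMSO, read at 540 nm. IC50 from linear regression on linear part of dose–response; triplicate.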

L1210 [3] = experiment: Cell cycle arrest in mouse L1210 cells assessed as accumulation at G1 phase at 25 nM after 21 hrs by flow cytometry using propidium iodide staining; format: functional; outline: as §1
[4] = Metabolic stability in mouse liver microsomes assessed as bioavailability; format: ADME, Microsome; details: read-out: Metabolic Bioavailability
DU-145 = experiment: Cytotoxicity against human DU145 cells after 96 hrs by MTA assay; format: functional; outline: as §2
P388 [5] = experiment: Antitumor activity against mouse P388 cells xenografted in B6D2F1 mouse at 100 mg/kg, iv relative to control; format: functional
Outline: (§3)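 P388 leukaemia cells inoculated ip at 10⁶ cells/mouse into B6D2F1 mice on day 0; compound given once ip or iv on day 1. Result expressed as % T/C = median survival time of treated over untreated controls ×100.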

P388 [6] = experiment: Antitumor activity against mouse P388 cells xenografted in B6D2F1 mouse at 50 to 100 mg/kg, ip relative to control; format: functional; details: dose mg/kg 50-100; route intraperitoneal; outline: as §3
P388 [7] = experiment: Antitumor activity against mouse P388 cells xenografted in B6D2F1 mouse assessed as survivality at 100 mg/kg, iv; format: functional
Outline: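 P388 murine leukemia cells inoculated intraperitoneally (10⁶ cells/mouse) into B6D2F1 mice on day 0. Single intravenous dose given on day 1. Readout is percent T/C: median survival time of treated mice divided by median survival time of controls, ×100.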

[8] = Metabolic stability in human liver microsomes assessed as bioavailability; format: ADME, Microsome; details: read-out: Metabolic Bioavailability
A549 = experiment: Cytotoxicity against human A549 cells after 96 hrs by MTA assay; format: functional; outline: as §2
[9] = Cytotoxicity against human KB-3-1 cells after 96 hrs by MTA assay; format: functional; outline: as §2
[10] = Inhibition of tubulin polymerization
[11] = Cytotoxicity against adriamycin-resistant human KB-A1 cells after 96 hrs by MTA assay; format: functional; outline: as §2
P388 [12] = experiment: Antitumor activity against mouse P388 cells xenografted in B6D2F1 mouse assessed as survivality at 50 to 100 mg/kg, ip; format: functional; details: dose mg/kg 50-100, route intraperitoneal
L1210 [13] = experiment: Cell cycle arrest in mouse L1210 cells assessed as accumulation of tetraploid cells at 25 nM after 21 hrs by flow cytometry using propidium iodide staining; format: functional; outline: as §1
L1210 [14] = experiment: Cell cycle arrest in mouse L1210 cells assessed as accumulation at S phase at 25 nM after 21 hrs by flow cytometry using propidium iodide staining; format: functional; outline: as §1
L1210 [15] = experiment: Cell cycle arrest in mouse L1210 cells assessed as accumulation at G1 phase at 50 nM after 21 hrs by flow cytometry using propidium iodide staining; format: functional; outline: as §1
L1210 [16] = experiment: Cell cycle arrest in mouse L1210 cells assessed as accumulation at S phase at 50 nM after 21 hrs by flow cytometry using propidium iodide staining; format: functional; outline: as §1
L1210 [17] = experiment: Cell cycle arrest in mouse L1210 cells assessed as accumulation of tetraploid cells at 50 nM after 21 hrs by flow cytometry using propidium iodide staining; format: functional; outline: as §1
L1210 [18] = experiment: Cell cycle arrest in mouse L1210 cells assessed as accumulation at G2/M phase at 50 nM after 21 hrs by flow cytometry using propidium iodide staining; format: functional; outline: as §1
L1210 [19] = experiment: Cell cycle arrest in mouse L1210 cells assessed as accumulation at G1 phase at 100 nM after 21 hrs by flow cytometry using propidium iodide staining; format: functional; outline: as §1
L1210 [20] = experiment: Cell cycle arrest in mouse L1210 cells assessed as accumulation at S phase at 100 nM after 21 hrs by flow cytometry using propidium iodide staining; format: functional; outline: as §1
L1210 [21] = experiment: Cell cycle arrest in mouse L1210 cells assessed as accumulation at G2/M phase at 100 nM after 21 hrs by flow cytometry using propidium iodide staining; format: functional; outline: as §1
L1210 [22] = experiment: Cell cycle arrest in mouse L1210 cells assessed as accumulation of tetraploid cells at 100 nM after 21 hrs by flow cytometry using propidium iodide staining; format: functional; outline: as §1
L1210 [23] = experiment: Cell cycle arrest in mouse L1210 cells assessed as accumulation at G1 phase at 200 nM after 21 hrs by flow cytometry using propidium iodide staining; format: functional; outline: as §1
L1210 [24] = experiment: Cell cycle arrest in mouse L1210 cells assessed as accumulation at G2/M phase at 200 nM after 21 hrs by flow cytometry using propidium iodide staining; format: functional; outline: as §1
L1210 [25] = experiment: Cell cycle arrest in mouse L1210 cells assessed as accumulation of tetraploid cells at 200 nM after 21 hrs by flow cytometry using propidium iodide staining; format: functional; outline: as §1
L1210 [26] = experiment: Cell cycle arrest in mouse L1210 cells assessed as accumulation at S phase at 200 nM after 21 hrs by flow cytometry using propidium iodide staining; format: functional; outline: as §1

COc1ccc(CCN2C=CC=C3C2=Nc2ccccc2NS3(=O)=O)cc1
IC50 (L1210 [1]): 0.3 µM

COc1ccc(CN2C=CC=C3C2=Nc2ccccc2OS3(=O)=O)cc1
IC50 (L1210 [1]): 3.2 µM

O=S1(=O)Oc2ccccc2N=C2C1=CC=CN2CCc1cccc2ccccc12
IC50 (L1210 [1]): 9.6 µM

COc1ccc(CCN2C=CC=C3C2=Nc2ccccc2OS3(=O)=O)cc1
Activity (L1210 [2]): 25% | Activity (HT-29): 10 nM | Activity (L1210 [3]): 4% | bioavailability [4]: < 12% | Activity (DU-145): 17 nM | T/C (P388 [5]): 141% | IC50 (L1210 [1]): 0.0095 µM | T/C (P388 [6]): 161% | Activity (P388 [7]): 41% | bioavailability [8]: < 12% | Activity (A549): 11.5 nM | Activity [9]: 16 nM | INH [10]: 2.2 µM | Activity [11]: 13.2 nM | Activity (P388 [12]): 61% | Activity (L1210 [13]): 60% | Activity (L1210 [14]): 3%

COc1ccccc1CCN1C=CC=C2C1=Nc1ccccc1OS2(=O)=O
IC50 (L1210 [1]): 14.8 µM

COc1ccc(CCN2c3cc(C)ccc3OS(=O)(=O)c3cccnc32)cc1
IC50 (L1210 [1]): 22.5 µM

COc1ccc(CN2c3ccccc3OS(=O)(=O)c3cccnc32)cc1
IC50 (L1210 [1]): 0.77 µM

COc1ccc(CCCN2c3ccccc3OS(=O)(=O)c3cccnc32)cc1
IC50 (L1210 [1]): 15.4 µM

COc1cccc(CCN2C=CC=C3C2=Nc2ccccc2OS3(=O)=O)c1
IC50 (L1210 [1]): 0.8 µM

COc1ccc(CCCN2C=CC=C3C2=Nc2ccccc2OS3(=O)=O)cc1
IC50 (L1210 [1]): 8.6 µM

COc1cc(CCN2c3ccccc3OS(=O)(=O)c3cccnc32)cc(OC)c1OC
IC50 (L1210 [1]): 36.8 µM

COc1ccccc1CCN1c2ccccc2OS(=O)(=O)c2cccnc21
IC50 (L1210 [1]): > 10 µM

COc1ccc(CCN2c3cc(OC)ccc3OS(=O)(=O)c3cccnc32)cc1
IC50 (L1210 [1]): 11.2 µM

COc1cc([C@@H]2c3cc4c(cc3C[C@H]3COC(=O)[C@@H]32)OCO4)cc(OC)c1OC
INH [10]: 2.4 µM

COc1ccc(CCN2C=CC=C3C2=Nc2cc(Cl)ccc2OS3(=O)=O)cc1
Activity (HT-29): 27.1 nM | Activity (DU-145): 42.3 nM | IC50 (L1210 [1]): 0.027 µM | Activity (L1210 [15]): 3% | Activity (L1210 [16]): 3% | Activity (L1210 [17]): 65% | Activity (L1210 [18]): 29%

O=S1(=O)Oc2ccccc2N=C2C1=CC=CN2CCc1ccc(OCc2ccccc2)cc1
IC50 (L1210 [1]): > 100 µM

COc1ccc(CCN2c3ccccc3OS(=O)(=O)c3cccnc32)cc1
IC50 (L1210 [1]): 26.5 µM

COc1ccc(CCN2C=CC=C3C2=Nc2cc(C)ccc2OS3(=O)=O)cc1
Activity (HT-29): 50.2 nM | IC50 (L1210 [1]): 0.037 µM | Activity (L1210 [19]): 4% | Activity (L1210 [20]): 3% | Activity (L1210 [21]): 17% | Activity (L1210 [22]): 75%

COc1cc(CCN2C=CC=C3C2=Nc2ccccc2OS3(=O)=O)cc(OC)c1OC
IC50 (L1210 [1]): 27.7 µM

COc1ccc(CCN2C=CC=C3C2=Nc2cc(OC)ccc2OS3(=O)=O)cc1
Activity (DU-145): 116 nM | IC50 (L1210 [1]): 0.043 µM | Activity (L1210 [23]): 8% | Activity (L1210 [24]): 22% | Activity (A549): 99.1 nM | Activity (L1210 [25]): 59% | Activity (L1210 [26]): 11%

O=S1(=O)Oc2ccccc2N(CCc2cccc3ccccc23)c2ncccc21
IC50 (L1210 [1]): > 100 µM

O=S1(=O)Oc2ccccc2N=C2C1=CC=CN2CCc1ccc(O)cc1
IC50 (L1210 [1]): 0.6 µM

O=S1(=O)Oc2ccccc2N=C2C1=CC=CN2CCc1ccc(-c2ccccc2)cc1
IC50 (L1210 [1]): 5 µM
